CHRM1 PAM = human M1 muscarinic receptor positive allosteric modulators, primary screen, CHO-K1 cells, Fluo-8 calcium fluorescence, 1536-well; CHO-K1 hM1, ACh EC20; 0% = ACh EC20, 100% = maximal ACh; activation, % at 3 µM; 360,000 tested, 0.088% active; AID 588819, 2011; in the data active means activation above about 19%, passing the limit was not always enough
TAAR1 ag = human TAAR1 agonists, primary screen, Fluo-8 calcium fluorescence, CHO RD-HGA16 cells | Trace amine-associated receptor 1 (Homo sapiens), Q96RJ0 | vehicle wells 0%, saturating PEA agonist 100% | activation, % at 3 µM | 360,000 tested, 0.99% active | AID 624467, 2012;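 active means activation above the mean activation of all test compounds in the run plus 3 SD, cut at about 38% in these data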
Target sequence (Q96RJ0 whole entry, looked up): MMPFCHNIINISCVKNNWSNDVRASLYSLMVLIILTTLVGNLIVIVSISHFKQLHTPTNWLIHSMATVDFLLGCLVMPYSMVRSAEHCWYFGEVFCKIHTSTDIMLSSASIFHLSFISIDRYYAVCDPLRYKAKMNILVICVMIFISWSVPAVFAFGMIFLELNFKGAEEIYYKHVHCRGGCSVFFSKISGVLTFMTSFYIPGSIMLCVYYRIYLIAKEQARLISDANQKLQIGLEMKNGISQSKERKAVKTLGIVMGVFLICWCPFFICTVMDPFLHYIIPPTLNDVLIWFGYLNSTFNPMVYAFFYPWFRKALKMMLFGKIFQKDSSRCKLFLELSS
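Repeats: no replicates (n 1) | Material: CHO-derived RD-HGA16 cells with stable Gα16 and human TAAR1 | Technique: Kinetic Fluo-8 calcium fluorescence | Schedule: 17-24 h seeding, 75 min 37 °C dye, 30 min RT | Evaluation: % activation from peak over basal fluorescence ratio, DMSO-to-PEA scaled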
TAAR1 antag = human TAAR1 antagonists, primary screen, Fluo-8 calcium fluorescence, CHO RD-HGA16 cells; antagonist; Trace amine-associated receptor 1 (Homo sapiens), Q96RJ0; inhibition, % at 3 µM; 360,000 tested, 1.5% active;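 active means inhibition above a per-plate cutoff, the mean inhibition of test compounds on that plate plus 3 SD, cut at about 49% in these data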;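 further: 0% = DMSO plus EC80 beta-PEA response and 100% = DMSO alone without agonist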
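test system = CHO RD-HGA16 cells bearing hTAAR1 | replication = singlicate | controls = DMSO-only wells and EC80 β-PEA-stimulated wells | reagent = EC80 β-phenethylamine stimulus | read-out basis = percent inhibition of PEA-evoked calcium signal, max/basal emission ratio | schedule = seeding 17-24 h prior, 75-min 37 °C, 30-min RT dye loading | signal = kinetic Fluo-8 calcium fluorescence measurement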
HTR2A ag = mouse Htr2a agonists via beta-arrestin recruitment, primary screen, cell-based, luminescence | CHO-K1 mHTR2A beta-arrestin complementation; percent of 30 µM serotonin response | activation, % at 7.6 µM | 360,000 tested, 0.66% active | AID 624169, 2012;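 active means activation above a run cutoff, the mean activation of all tested compounds plus 3 SD, cut at about 14% in these data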;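 further: 0% = plate median of compound wells and 100% = 30 µM serotonin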
M1 ag = human M1 muscarinic receptor agonists, primary screen, Fluo-8 calcium fluorescence, CHO-K1 cells, HTS | CHO-K1 hM1, agonist mode; 0% DMSO, 100% acetylcholine EC100 | Muscarinic acetylcholine receptor M1 (Homo sapiens), P11229 | activation, % at 3 µM | 360,000 tested, 0.33% active;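 active means activation above the run's mean compound activation plus 3 SD, cut at about 16% in these data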;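 further: peak over basal fluorescence ratio within a 140 s kinetic read after compound addition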
CHRM1 antagonist = human M1 muscarinic receptor antagonists, primary screen, CHO-K1 cells, Fluo-8 calcium fluorescence, 1536-well; Muscarinic acetylcholine receptor M1 (Homo sapiens), P11229; CHO-K1 hM1, ACh EC80 antagonist; inhibition, % at 3 µM; 360,000 tested, 1.3% active; AID 588852, 2011;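 active means percent inhibition above its own plate's cutoff, namely the mean of that plate's compound wells plus 3 SD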;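 further: peak over basal fluorescence ratio during 140 s after agonist addition; 0% = ACh EC80 plus DMSO and 100% = DMSO alone without agonist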
Active calls of the source: *. Only some compounds are listed: those with a hit (about 3.9% of all), similar ones and a draw of the others.

`CSc1ccccc1OCc1cc(C(=O)N[C@H]2CCCCNC2=O)no1` gave CHRM1 PAM 1, TAAR1 ag 7, TAAR1 antag -6, HTR2A ag -1, M1 ag -4 and CHRM1 antagonist 0.
Screening CCOC(=O)C1CCCN(C(=S)Nc2ccc(F)cc2)C1 (stereo unspecified) returned CHRM1 PAM -24, TAAR1 ag 51*, TAAR1 antag 30, HTR2A ag -1, M1 ag 79* and CHRM1 antagonist 69*.
`O=C(CCNC(=O)c1ccc([N+](=O)[O-])cc1)NC1CCCCCC1` gave CHRM1 PAM 3, TAAR1 ag 6, TAAR1 antag 7, HTR2A ag 4, M1 ag -3 and CHRM1 antagonist -6.
Screening C/C(=N\N1CCCCC1)c1ccccc1O returned CHRM1 PAM 5, TAAR1 ag 3, TAAR1 antag -15, HTR2A ag 2, M1 ag 22* and CHRM1 antagonist 6.
CCN(CC)c1ccc2cc(C(=O)c3cccs3)c(=O)oc2c1 was read as CHRM1 PAM -36, TAAR1 ag 7, TAAR1 antag -14, HTR2A ag 5, M1 ag 131* and CHRM1 antagonist 60*.
COc1ccc(S(=O)(=O)N2CCc3ccccc32)cc1C(=O)O was read as CHRM1 PAM 5, TAAR1 ag 0, TAAR1 antag -16, HTR2A ag -10, M1 ag -5 and CHRM1 antagonist -15.
O=C(O)COCC(=O)N1CCN(c2cc(C(F)(F)F)nc3ccccc23)CC1 was read as CHRM1 PAM 7, TAAR1 ag 10, TAAR1 antag -27, HTR2A ag 6, M1 ag -8 and CHRM1 antagonist -9.
CCC(=O)NCCC(c1ccco1)c1ccccc1OC (stereo unspecified) was read as CHRM1 PAM -1, TAAR1 ag 3, TAAR1 antag -4, HTR2A ag 2, M1 ag -4 and CHRM1 antagonist -9.
Screening Cc1ccc(NC(=O)COc2ccc(N(C)C(=O)C(C)(C)C)cc2)cc1S(=O)(=O)N1CCCCC1 returned CHRM1 PAM -17, TAAR1 ag 10, TAAR1 antag 52*, HTR2A ag 1, M1 ag 2 and CHRM1 antagonist 53*.
For CC(C)(C)c1ccc(OCC(=O)N(Cc2cccs2)C2CCS(=O)(=O)C2)cc1 (stereo unspecified) the results were CHRM1 PAM -15, TAAR1 ag 8, TAAR1 antag -4, HTR2A ag -7, M1 ag -1 and CHRM1 antagonist 24.
For Cn1c(-c2ccc3c(c2)OCO3)cnc1NCc1ccccc1 the results were CHRM1 PAM -21, TAAR1 ag 14, TAAR1 antag 1, HTR2A ag -5, M1 ag -7 and CHRM1 antagonist 10.
For CSCCC(NC(=O)c1ccccc1Cl)C(=O)NCC1COc2ccccc2O1 (stereo unspecified) the results were CHRM1 PAM -13, TAAR1 ag -1, TAAR1 antag -6, HTR2A ag 2, M1 ag -2 and CHRM1 antagonist 31*.
For CC(C)(C)CN1CCC(Oc2cccc(C(=O)N3CCNC(=O)C3(C)C)c2)CC1 the results were CHRM1 PAM -11, TAAR1 ag 0, TAAR1 antag -17, HTR2A ag 3, M1 ag 9 and CHRM1 antagonist 6.
Screening Cc1ccc(C(=O)NNC(=S)NC(=O)c2ccc(Cl)cc2)cc1 returned CHRM1 PAM -38, TAAR1 ag 146*, TAAR1 antag 108*, HTR2A ag -12, M1 ag 98* and CHRM1 antagonist 45*.
`Cc1cccc(-c2cc(C(=O)NCc3ccccn3)c3ccccc3n2)c1` gave CHRM1 PAM -8, TAAR1 ag 11, TAAR1 antag 53*, HTR2A ag 1, M1 ag -4 and CHRM1 antagonist 10.
Screening O=C(COc1cccnc1[N+](=O)[O-])Nc1ccc2c(c1)OC(F)(F)O2 returned CHRM1 PAM -26, TAAR1 ag 2, TAAR1 antag -4, HTR2A ag -2, M1 ag -8 and CHRM1 antagonist 50*.
For Cc1ccc(OCC2Cn3c(nc4c3c(=O)[nH]c(=O)n4C)O2)cc1C (stereo unspecified) the results were CHRM1 PAM -4, TAAR1 ag 6, TAAR1 antag 2, HTR2A ag -1, M1 ag -3 and CHRM1 antagonist 5.
For COCCCNc1ccn2nc(-c3ccc(OCc4ccccc4)cc3)cc2n1 the results were CHRM1 PAM -8, TAAR1 ag 11, TAAR1 antag 56*, HTR2A ag 3, M1 ag 1 and CHRM1 antagonist 11.
Screening O=C(NC1CCCCC1)c1cccc2c1C(=O)c1ccc(N3CCCC3)cc1S2(=O)=O returned CHRM1 PAM -8, TAAR1 ag 30, TAAR1 antag 59*, HTR2A ag -1, M1 ag 0 and CHRM1 antagonist 12.
Screening O=C(c1ccccc1)c1c2c(cc3sc4ccccc4[n+]13)-c1cccc3cccc-2c13 returned CHRM1 PAM -14, TAAR1 ag 8, TAAR1 antag 9, HTR2A ag 8, M1 ag 34* and CHRM1 antagonist 46*.
`Cn1c(N)c(C(=O)CSc2nc3ccccc3c(=O)n2CCCN2CCOCC2)c(=O)n(C)c1=O` gave CHRM1 PAM -2, TAAR1 ag 4, TAAR1 antag -6, HTR2A ag 0, M1 ag -7 and CHRM1 antagonist 8.
`N#CC1=C(N)OC2=C(CCc3ccccc32)C1c1ccccc1Cl` (stereo unspecified) gave CHRM1 PAM -22, TAAR1 ag -1, TAAR1 antag -4, HTR2A ag -2, M1 ag -9 and CHRM1 antagonist 44*.
Screening COc1cc(F)cc(-c2ccc3c(c2)c(-c2cccs2)c(-c2cc(OC)cc(OC)c2)n3C)c1 returned CHRM1 PAM 15, TAAR1 ag 50*, TAAR1 antag 10, HTR2A ag 4, M1 ag 12 and CHRM1 antagonist 1.
Screening Cc1ccccc1-n1nnnc1SC(C)C(=O)Nc1ccc(N2CCN(C)CC2)cc1 (stereo unspecified) returned CHRM1 PAM -21, TAAR1 ag 26, TAAR1 antag 0, HTR2A ag 0, M1 ag -5 and CHRM1 antagonist 51*.
`O=C(Nc1ccc(O)c(-c2nc3ccccc3s2)c1)C1=COCCO1` gave CHRM1 PAM -22, TAAR1 ag 2, TAAR1 antag 29, HTR2A ag 4, M1 ag -8 and CHRM1 antagonist 79*.
O=C(CN1C(=O)CSc2ccc(S(=O)(=O)N3CCOCC3)cc21)NCCCN1CCCCC1 was read as CHRM1 PAM -15, TAAR1 ag 11, TAAR1 antag -21, HTR2A ag -2, M1 ag -6 and CHRM1 antagonist 38*.

Assay outcomes as filed in PubChem BioAssay.
